According to ChEMBL document CHEMBL3792365, “Dioxol and dihydrodioxin analogs of 2- and 3-phenylacetonitriles as potent anti-cancer agents with nanomolar activity against a variety of human cancer cells” (2016):

How the values were obtained:
Type in all cases: functional
[1] = Growth inhibition of human Hs 578T cells after 48 hrs by sulforhodamine B assay
In short: (§1)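 Five-dose testing against a 60-line human tumor cell panel. GI50 is the drug concentration giving a 50% reduction in net protein increase relative to untreated control cells.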

[2] = Growth inhibition of human OVCAR3 cells after 48 hrs by sulforhodamine B assay; settings: OVCAR-3, 48 h
In short: (§2)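 Five-dose concentration series run across a panel of 60 human tumour cell lines. GI50 is taken as the drug concentration giving a 50% reduction in net protein increase relative to untreated control cells.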

[3] = tested on: SK-MEL-2; experiment: Growth inhibition of human SK-MEL-2 cells after 48 hrs by sulforhodamine B assay; settings: SK-MEL-2, 48 h; in short: as §2
[4] = Growth inhibition of human SF295 cells after 48 hrs by sulforhodamine B assay; settings: SF-295, 48 h; in short: as §2
[5] = tested on: HT-29; experiment: Growth inhibition of human HT-29 cells after 48 hrs by sulforhodamine B assay; settings: HT-29, 48 h; in short: as §1
[6] = tested on: NCI-H23; experiment: Growth inhibition of human NCI-H23 cells after 48 hrs by sulforhodamine B assay; settings: NCI-H23, 48 h; in short: as §2
[7] = Growth inhibition of human PC3 cells after 48 hrs by sulforhodamine B assay; settings: PC-3, 48 h; in short: as §2
[8] = Growth inhibition of human NCI-ADR-RES cells after 48 hrs by sulforhodamine B assay; in short: as §2
[9] = Growth inhibition of human HOP62 cells after 48 hrs by sulforhodamine B assay; settings: HOP-62, 48 h; in short: as §1
[10] = Growth inhibition of human SF539 cells after 48 hrs by sulforhodamine B assay; settings: SF-539, 48 h; in short: as §2
[11] = Growth inhibition of human HCC2998 cells after 48 hrs by sulforhodamine B assay; settings: HCC 2998, 48 h; in short: as §1
[12] = Growth inhibition of human OVCAR4 cells after 48 hrs by sulforhodamine B assay; settings: OVCAR-4, 48 h; in short: as §2
[13] = Growth inhibition of human SF268 cells after 48 hrs by sulforhodamine B assay; settings: SF-268, 48 h; in short: as §2
[14] = Growth inhibition of human SW620 cells after 48 hrs by sulforhodamine B assay; settings: SW-620, 48 h; in short: as §2
[15] = tested on: A498; experiment: Growth inhibition of human A498 cells after 48 hrs by sulforhodamine B assay; settings: A498, 48 h; in short: as §1
[16] = Growth inhibition of human RPMI8226 cells after 48 hrs by sulforhodamine B assay; settings: RPMI-8226, 48 h; in short: as §2
[17] = tested on: CCRF-CEM; experiment: Growth inhibition of human CCRF-CEM cells after 48 hrs by sulforhodamine B assay; in short: as §1
[18] = Growth inhibition of human UO31 cells after 48 hrs by sulforhodamine B assay; settings: UO-31, 48 h
In short: (§3)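 Five-dose testing across the 60-line human tumour cell panel. GI50 is the drug concentration that gives a 50% reduction in net protein increase relative to control cells.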

[19] = Growth inhibition of human HCT116 cells after 48 hrs by sulforhodamine B assay; settings: HCT-116, 48 h; in short: as §1
[20] = Growth inhibition of human SKOV3 cells after 48 hrs by sulforhodamine B assay; settings: SK-OV-3, 48 h; in short: as §2
[21] = tested on: A549; experiment: Growth inhibition of human A549/ATCC cells after 48 hrs by sulforhodamine B assay; settings: A549, 48 h; in short: as §1
[22] = tested on: U-251; experiment: Growth inhibition of human U251 cells after 48 hrs by sulforhodamine B assay; settings: U-251, 48 h; in short: as §2
[23] = tested on: M14; experiment: Growth inhibition of human M14 cells after 48 hrs by sulforhodamine B assay; settings: M14, 48 h; in short: as §1
[24] = tested on: MDA-MB-231; experiment: Growth inhibition of human MDA-MB-231 cells after 48 hrs by sulforhodamine B assay; settings: MDA-MB-231, 48 h; in short: as §1
[25] = Growth inhibition of human HL-60(TB) cells after 48 hrs by sulforhodamine B assay; settings: HL-60, 48 h
In short: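 Five-dose study across the 60-cell human tumour panel. GI50 is the drug concentration giving a 50% reduction in net protein increase relative to control cells.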

[26] = tested on: SR; experiment: Growth inhibition of human SR cells after 48 hrs by sulforhodamine B assay; in short: as §2
[27] = Growth inhibition of human COLO205 cells after 48 hrs by sulforhodamine B assay; settings: COLO 205, 48 h; in short: as §1
[28] = Growth inhibition of human UACC62 cells after 48 hrs by sulforhodamine B assay; settings: UACC-62, 48 h; in short: as §3
[29] = tested on: NCI-H522; experiment: Growth inhibition of human NCI-H522 cells after 48 hrs by sulforhodamine B assay; settings: NCI-H522, 48 h; in short: as §2
[30] = Growth inhibition of human SNB75 cells after 48 hrs by sulforhodamine B assay; settings: SNB-75, 48 h; in short: as §2
[31] = tested on: MDA-MB-435; experiment: Growth inhibition of human MDA-MB-435 cells after 48 hrs by sulforhodamine B assay; settings: MDA-MB-435, 48 h; in short: as §1
[32] = tested on: SK-MEL-5; experiment: Growth inhibition of human SK-MEL-5 cells after 48 hrs by sulforhodamine B assay; settings: SK-MEL-5, 48 h; in short: as §2
[33] = Growth inhibition of human DU145 cells after 48 hrs by sulforhodamine B assay; settings: DU-145, 48 h; in short: as §1
[34] = tested on: ACHN; experiment: Growth inhibition of human ACHN cells after 48 hrs by sulforhodamine B assay; in short: as §1
[35] = Growth inhibition of human Caki1 cells after 48 hrs by sulforhodamine B assay; settings: CAKI-1, 48 h; in short: as §1
[36] = Growth inhibition of human SNB19 cells after 48 hrs by sulforhodamine B assay; settings: SNB-19, 48 h; in short: as §2
[37] = tested on: SK-MEL-28; experiment: Growth inhibition of human SK-MEL-28 cells after 48 hrs by sulforhodamine B assay; settings: SK-MEL-28, 48 h; in short: as §2
[38] = tested on: KM12; experiment: Growth inhibition of human KM12 cells after 48 hrs by sulforhodamine B assay; settings: KM12, 48 h; in short: as §1
[39] = Growth inhibition of human HCT15 cells after 48 hrs by sulforhodamine B assay; settings: HCT-15, 48 h; in short: as §1
[40] = Growth inhibition of human MOLT4 cells after 48 hrs by sulforhodamine B assay; settings: MOLT-4, 48 h; in short: as §2
[41] = Growth inhibition of human IGROV1 cells after 48 hrs by sulforhodamine B assay; settings: IGROV-1, 48 h; in short: as §1
[42] = tested on: MDA-MB-468; experiment: Growth inhibition of human MDA-MB-468 cells after 48 hrs by sulforhodamine B assay; settings: MDA-MB-468, 48 h; in short: as §1
[43] = Growth inhibition of human LOXIMVI cells after 48 hrs by sulforhodamine B assay; settings: LOX IMVI; in short: as §1
[44] = tested on: MCF7; experiment: Growth inhibition of human MCF7 cells after 48 hrs by sulforhodamine B assay; settings: MCF7, 48 h; in short: as §1
[45] = tested on: 786-0; experiment: Growth inhibition of human 786-0 cells after 48 hrs by sulforhodamine B assay; settings: 786-0, 48 h; in short: as §1
[46] = Growth inhibition of human HOP92 cells after 48 hrs by sulforhodamine B assay; settings: HOP-92, 48 h; in short: as §1

COc1ccc(/C=C/c2cc(OC)c(OC)c(OC)c2)cc1
GI50 [1]: 3.09 µM
GI50 [2]: 3.45 µM
GI50 [3]: 3.95 µM
GI50 [4]: 2.18 µM
GI50 [5]: 2.32 µM
GI50 [6]: 3.37 µM
GI50 [7]: 3.22 µM
GI50 [8]: 3.01 µM
GI50 [9]: 3.14 µM
GI50 [10]: 2.18 µM
GI50 [11]: 3.59 µM
GI50 [12]: 4 µM
GI50 [13]: 7.59 µM
GI50 [14]: 2.07 µM
GI50 [15]: 0.74 µM
GI50 [16]: 6.42 µM
GI50 [17]: 2.89 µM
GI50 [18]: 3.69 µM
GI50 [19]: 3.23 µM
GI50 [20]: 3.34 µM
GI50 [21]: 3.7 µM
GI50 [22]: 3.07 µM
GI50 [23]: 2.81 µM
GI50 [24]: 3.74 µM
GI50 [25]: 3.14 µM
GI50 [26]: 3.93 µM
GI50 [27]: 2.07 µM
GI50 [28]: 2.37 µM
GI50 [29]: 3.7 µM
GI50 [30]: 1.88 µM
GI50 [31]: 1.04 µM
GI50 [32]: 2.5 µM
GI50 [33]: 4.23 µM
GI50 [34]: 4.51 µM
GI50 [35]: 3 µM
GI50 [36]: 4.85 µM
GI50 [37]: 3.86 µM
GI50 [38]: 3.63 µM
GI50 [39]: 2.82 µM
GI50 [40]: 3.22 µM
GI50 [41]: 5.29 µM
GI50 [42]: 2.22 µM
GI50 [43]: 4.89 µM
GI50 [44]: 1.66 µM
GI50 [45]: 5.42 µM
GI50 [46]: 7.23 µM
